In ChEMBL document CHEMBL4376883, “Discovery and Optimization of Small Molecules Targeting the Protein-Protein Interaction of Heat Shock Protein 90 (Hsp90) and Cell Division Cycle 37 as Orally Active Inhibitors for the Treatment of Colorectal Cancer” (J Med Chem, 2020):

Tested on: A549
Assay: Antiproliferative activity against human A549 cells measured after 72 hrs by CCK8 assay
Type: functional, cell-based
Conditions: A549, 72 h
Outline: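 Cells grown in RPMI 1640 with 10% FBS at 37 °C, 5% CO2; STR-authenticated and mycoplasma-checked. Seeded at 3000-5000 cells/well and left 24 h. Serial compound dilutions added for 72 h, with matched DMSO as control. Viability read by CCK8 kit using the standard protocol. IC50 values derived from at least three parallel experiments.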

Cc1cc(C)c(S(=O)(=O)N(CC(=O)O)c2ccc(Nc3ccnc(N4CCNCC4)n3)cc2)c(C)c1
IC50: > 50 µM
